Values after ≈ are worked out from the molar mass of the structure shown.
Experiments:
Micrococcus = experiment: Antimicrobial activity against Micrococcus tetragenus ATCC 13623 by broth dilution assay; assay type: functional; settings: Micrococcus, ATCC 13623; read-out: MIC
In short: (§1)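 Conventional broth dilution run on the seven terrestrial pathogenic bacterial strains, with ciprofloxacin as positive control.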

Kocuria rhizophila = experiment: Antimicrobial activity against Kocuria rhizophila ATCC 9341 by broth dilution assay; assay type: functional; settings: Kocuria rhizophila, ATCC 9341; read-out: MIC; in short: as §1
Staphylococcus aureus = experiment: Antimicrobial activity against Staphylococcus aureus ATCC 6538 by broth dilution assay; assay type: functional; in short: as §1
Staphylococcus = experiment: Antimicrobial activity against Staphylococcus albus ATCC 8799 by broth dilution assay; assay type: functional; settings: Staphylococcus, ATCC 8799; read-out: MIC; in short: as §1
A549 = experiment: Cytotoxic activity against human A549 cells by MTT assay; assay type: functional, cell-based
In short: (§2)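 MTT viability read-out on mouse melanoma B16F10 and human lung adenocarcinoma A549 lines, with epirubicin as positive control. Activity is given as IC50.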

Bacillus cereus = experiment: Antimicrobial activity against Bacillus cereus ATCC 14579 by broth dilution assay; assay type: functional; in short: as §1
Escherichia coli = experiment: Antimicrobial activity against Escherichia coli ATCC 25922 by broth dilution assay; assay type: functional; in short: as §1
[1] = Cytotoxic activity against mouse B16F10 cells by MTT assay; assay type: functional, cell-based; settings: B16-F10; in short: as §2
Bacillus subtilis = experiment: Antimicrobial activity against Bacillus subtilis ATCC 6633 by broth dilution assay; assay type: functional; settings: Bacillus subtilis, ATCC 6633; read-out: MIC; in short: as §1
[2] = Staphylococcus aureus, ATCC 6538, read-out: MIC
[3] = Bacillus cereus, ATCC 14579, read-out: MIC
[4] = Escherichia coli, ATCC 25922, read-out: MIC

Row | Compound | MIC (Micrococcus) [µM] | MIC (Kocuria rhizophila) [µM] | MIC (Staphylococcus aureus; [2]) [µM] | MIC (Staphylococcus) [µM] | IC50 (A549) [µM] | MIC (Bacillus cereus; [3]) [µM] | MIC (Escherichia coli; [4]) [µM] | IC50 [1] [µM] | MIC (Bacillus subtilis) [µM] | MIC (Staphylococcus aureus) [µM] | MIC (Bacillus cereus) [µM] | MIC (Escherichia coli) [µM]
1 | COc1cc2c(c(O)c1-c1c(OC)cc(O)c3c1C(=O)C1=C(C[C@@H](O)[C@@](C)(O)C1)C3=O)C(=O)C1=C(C[C@](C)(O)[C@H](O)C1)C2=O | > 10 | > 10 | > 10 | > 10 | > 10 | 8.3 (≈ 5.03 µg/mL) | > 10 | > 10 | > 10 |  |  | 
2 | COc1cc(O)c2c(c1)C(=O)c1cc(C)c(O)c(-c3c(OC)cc(O)c4c3C(=O)c3cc(C)c(O)cc3C4=O)c1C2=O (single isomer, unassigned; atropisomer 2) | > 10 | > 10 | > 10 | > 10 |  | > 10 | > 10 |  | > 10 |  |  | 
3 | COc1cc(O)c2c(c1)C(=O)[C@@]13O[C@]1(C2=O)[C@H](O)[C@@H](O)[C@@](C)(O)[C@@H]3O | > 10 | > 10 | > 10 | > 10 | > 10 | > 10 | 9.8 (≈ 3.45 µg/mL) | > 10 | > 10 |  |  | 
4 | COc1cc(O)c2c(c1)C(=O)c1cc(C)c(O)c(-c3c(OC)cc4c(c3O)C(=O)C3=C(C4=O)[C@@H](O)[C@](C)(O)[C@H](O)[C@H]3O)c1C2=O (single isomer, unassigned; atropisomer 1) [ALTERPORRIOL C] | > 10 | > 10 | > 10 | 8.9 (≈ 5.51 µg/mL) | > 10 | > 10 | > 10 | > 10 | > 10 |  |  | 
5 | COc1cc(O)c2c(c1-c1c(OC)cc(O)c3c1C(=O)c1cc(C)c(O)cc1C3=O)C(=O)C1=C(C2=O)[C@H](O)[C@@H](O)[C@@](C)(O)[C@@H]1O (single isomer, unassigned; atropisomer 1) [ALTERPORRIOL A/B] | > 10 | > 10 | > 10 | > 10 |  | 7.9 (≈ 4.89 µg/mL) | > 10 |  | > 10 |  |  | 
6 | COc1cc(O)c2c(c1)C(=O)C1=C(C2=O)[C@H](O)[C@@H](O)[C@@](C)(O)[C@@H]1O [ALTERSOLANOL A] | 8.2 (≈ 2.76 µg/mL) | > 10 | 2.07 (≈ 0.696 µg/mL) | > 10 | > 10 | > 10 | 4.1 (≈ 1.38 µg/mL) | > 10 | 4.1 (≈ 1.38 µg/mL) |  |  | 
7 | COc1cc2c(c(O)c1-c1c(OC)cc(O)c3c1C(=O)C1=C(C[C@@H](O)[C@@](C)(O)[C@@H]1O)C3=O)C(=O)C1=C(C[C@](C)(O)[C@H](O)C1)C2=O | > 10 | > 10 | > 10 | > 10 |  | > 10 | > 10 |  | > 10 |  |  | 
8 | COc1cc(O)c2c(c1)C(=O)C1=C(C[C@@H](O)[C@@](C)(O)C1)C2=O [ALTERSOLANOL B] | > 10 | 7.8 (≈ 2.37 µg/mL) | 7.8 (≈ 2.37 µg/mL) | > 10 | > 10 | > 10 | 7.8 (≈ 2.37 µg/mL) | > 10 | 7.8 (≈ 2.37 µg/mL) |  |  | 
9 | COc1cc(O)c2c(c1)C(=O)c1cc(C)c(O)c(-c3c(OC)cc4c(c3O)C(=O)c3cc(O)c(C)cc3C4=O)c1C2=O [ALTERPORRIOL Q] | > 10 | > 10 | > 10 | > 10 | > 10 | > 10 | > 10 | > 10 | > 10 |  |  | 
10 | COc1cc(O)c2c(c1-c1c(OC)cc(O)c3c1C(=O)C1=C(C3=O)[C@@H](O)[C@H](O)[C@](C)(O)[C@H]1O)C(=O)C1=C(C2=O)[C@H](O)[C@@H](O)[C@@](C)(O)[C@@H]1O (single isomer, unassigned; atropisomer 2) | > 10 |  |  | > 10 |  |  | 5 (≈ 3.35 µg/mL) |  |  | >10 | 2.5 (≈ 1.68 µg/mL) | 
11 | COc1cc(O)c2c(c1)C(=O)c1cc(C)c(O)c(-c3c(OC)cc(O)c4c3C(=O)C3=C(C[C@@H](O)[C@@](C)(O)[C@@H]3O)C4=O)c1C2=O | > 10 | > 10 | > 10 | > 10 | > 10 | > 10 | > 10 | > 10 | > 10 |  |  | 
12 | COc1cc(O)c2c(c1-c1c(OC)cc(O)c3c1C(=O)C1=C(C[C@@H](O)[C@@](C)(O)[C@@H]1O)C3=O)C(=O)C1=C(C[C@@H](O)[C@@](C)(O)[C@@H]1O)C2=O | > 10 | > 10 | > 10 | > 10 |  | > 10 | > 10 |  | > 10 |  |  | 
13 | COc1cc(O)c2c(c1)[C@H](O)[C@@H]1C(=C[C@@H](O)[C@@](C)(O)[C@@H]1O)C2=O | > 10 | > 10 | > 10 | > 10 | > 10 | > 10 | > 10 | > 10 | > 10 |  |  | 
14 | COc1cc(O)c2c(c1-c1c(OC)cc(O)c3c1C(=O)C1=C(C3=O)[C@@H](O)[C@H](O)[C@](C)(O)[C@H]1O)C(=O)C1=C(C2=O)[C@H](O)[C@@H](O)[C@@](C)(O)[C@@H]1O (atropisomer, axis not shown) |  | > 10 | 5 (≈ 3.35 µg/mL) |  | > 10 |  |  | > 10 | > 10 |  | 10 (≈ 6.71 µg/mL) | 7.5 (≈ 5.03 µg/mL)
15 | COc1cc(O)c2c(c1)[C@H](O)[C@@H]1[C@H](C[C@@H](O)[C@@](C)(O)[C@@H]1O)C2=O [ALTERSOLANOL L] | > 10 | > 10 | > 10 | > 10 | > 10 | > 10 | > 10 | > 10 | > 10 |  |  | 
16 | COc1cc(O)c2c(c1)[C@H](O)[C@@H]1[C@H](C[C@@H](OC(C)=O)[C@@](C)(O)[C@@H]1O)C2=O | > 10 | > 10 | > 10 | > 10 | > 10 | > 10 | > 10 | > 10 | > 10 |  |  | 
17 | COc1cc(O)c2c(c1)C(=O)C1=C(C[C@@H](O)[C@@](C)(O)[C@@H]1O)C2=O [ALTERSOLANOL C] | > 10 | > 10 | > 10 | > 10 |  | > 10 | > 10 |  | 8.8 (≈ 2.82 µg/mL) |  |  | 
18 | COc1cc(O)c2c(c1)[C@H](O)[C@H]1C[C@](C)(O)[C@H](O)C[C@@H]1C2=O [TETRAHYDROALTERSOLANOL B] | > 10 | > 10 | > 10 | > 10 |  | > 10 | 7.3 (≈ 2.25 µg/mL) |  | > 10 |  |  | 
19 | O=C(O)c1cn(C2CC2)c2cc(N3CCNCC3)c(F)cc2c1=O [CIPROFLOXACIN] | 0.3 (≈ 0.0994 µg/mL) | 0.3 (≈ 0.0994 µg/mL) | 0.16 (≈ 0.053 µg/mL) | 0.6 (≈ 0.199 µg/mL) |  | 0.6 (≈ 0.199 µg/mL) | 0.3 (≈ 0.0994 µg/mL) |  | 0.6 (≈ 0.199 µg/mL) |  |  | 
20 | COc1cc(O)c2c(c1)[C@H](O)[C@@H]1[C@@H](C2=O)[C@H](O)[C@@H](O)[C@@](C)(O)[C@@H]1O [AMPELANOL] | > 10 | > 10 | > 10 | > 10 |  | > 10 | > 10 |  | > 10 |  |  | 
